# In ChEMBL document CHEMBL4118271, “Synthesis and antitumor activity of novel 6,7,8-trimethoxy N-aryl-substituted-4-aminoquinazoline derivatives” (Bioorg Med Chem Lett, 2018):
# pIC50: −log10 of the molar value. Calls of active or inactive are those of the source. The rule behind the calls is not given here.
# What was measured:
# [1] = system: SGC-7901; assay: Anticancer activity against human SGC7901 cells after 72 hrs by MTT assay; assay type: functional, cell-based; settings: SGC-7901, 72 h
# [2] = system: SGC-7901; assay: Induction of morphological changes in human SGC7901 cells assessed as induction of cell break at 1 and 10 uM after 24 to 72 hrs by inverted microscopic analysis; assay type: functional, cell-based
# Summary of the method: (§1)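 SGC7901 cells were seeded and allowed 24 h to settle, then exposed to 0.1% (v/v) DMSO vehicle, to test agent at 1 or 10 μM, or to epirubicin at 1 or 10 μM. Exposure lasted 24, 48 and 72 h. Morphology (shrinkage, size, apoptotic bodies, breakdown) was then observed microscopically.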
# [3] = system: SGC-7901; assay: Anticancer activity against human SGC7901 cells at 1 to 10 uM after 72 hrs by MTT assay; assay type: functional, cell-based
# Summary of the method: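 Growth inhibition of SGC7901 gastric cancer cells tested at single concentrations of 10 and 1 μM for 72 h, read out by MTT assay. Epirubicin served as the positive control at the same concentrations.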
# [4] = system: SGC-7901; assay: Induction of morphological changes in human SGC7901 cells at 1 uM after 24 hrs by inverted microscopic analysis; assay type: functional, cell-based; summary of the method: as §1
# [5] = system: SGC-7901; assay: Induction of morphological changes in human SGC7901 cells assessed as induction of cell shrinking at 10 uM after 48 to 72 hrs by inverted microscopic analysis; assay type: functional, cell-based; summary of the method: as §1
# [6] = system: SGC-7901; assay: Antiproliferative activity against human SGC7901 cells assessed as formation of apoptotic bodies at 10 uM after 48 to 72 hrs by inverted microscopic analysis; assay type: functional, cell-based; summary of the method: as §1
# [7] = target: Mitogen-activated protein kinase; ERK1/ERK2 (Homo sapiens) (UniProt P27361+P28482); assay: Inhibition of EGF-induced ERK1/2 phosphorylation in human SGC7901 cells incubated for 30 mins post 10 min EGF stimulation by Western blot analysis; assay type: cell-based
# Summary of the method: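 SGC7901 cells were grown in RPMI 1640 with 10% serum to 80% confluency and stimulated with 40 ng/ml EGF for 10 min. They were then treated for 30 min with 0.1% (v/v) DMSO or test agent at 1, 10, 20 or 40 μM. Lysates were run on SDS-PAGE and blotted for phospho-ERK1/2, with actin as loading control, ECL detection and densitometry. Three independent experiments were run.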
# [8] = system: SGC-7901; assay: Induction of morphological changes in human SGC7901 cells assessed as reduction in cell size at 10 uM after 48 to 72 hrs by inverted microscopic analysis; assay type: functional, cell-based; summary of the method: as §1
# Sequence of Mitogen-activated protein kinase; ERK1/ERK2 (Homo sapiens) (P27361 whole entry, looked up): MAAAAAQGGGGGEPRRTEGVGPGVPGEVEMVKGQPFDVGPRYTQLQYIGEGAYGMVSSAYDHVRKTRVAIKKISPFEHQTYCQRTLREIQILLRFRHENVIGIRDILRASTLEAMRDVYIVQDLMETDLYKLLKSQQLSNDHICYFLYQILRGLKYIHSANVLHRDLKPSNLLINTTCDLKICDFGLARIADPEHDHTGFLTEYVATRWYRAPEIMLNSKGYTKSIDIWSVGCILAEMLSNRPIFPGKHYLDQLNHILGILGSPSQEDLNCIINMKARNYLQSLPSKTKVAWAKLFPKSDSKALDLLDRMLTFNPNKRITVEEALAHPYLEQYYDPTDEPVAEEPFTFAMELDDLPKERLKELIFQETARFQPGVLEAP
# Sequence of Mitogen-activated protein kinase; ERK1/ERK2 (Homo sapiens) (P28482 whole entry, looked up): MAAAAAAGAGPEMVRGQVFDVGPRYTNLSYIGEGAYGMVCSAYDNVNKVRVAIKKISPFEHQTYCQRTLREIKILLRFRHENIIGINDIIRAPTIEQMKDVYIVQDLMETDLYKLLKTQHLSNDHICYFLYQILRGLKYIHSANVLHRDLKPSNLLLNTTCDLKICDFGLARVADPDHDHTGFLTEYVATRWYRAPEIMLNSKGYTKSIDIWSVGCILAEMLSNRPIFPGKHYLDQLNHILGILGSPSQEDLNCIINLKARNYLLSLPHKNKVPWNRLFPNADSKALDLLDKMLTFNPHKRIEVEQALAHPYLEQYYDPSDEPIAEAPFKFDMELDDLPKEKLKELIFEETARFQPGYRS
SMILES,pIC50 [1],also measured
COc1cccc2c1C(=O)c1c(O)c3c(c(O)c1C2=O)C[C@@](O)(C(=O)CO)C[C@@H]3O[C@H]1C[C@H](N)[C@@H](O)[C@H](C)O1 [EPIRUBICIN],5.29,Activity [2]: Active
COc1cc2c(Nc3cccc(F)c3F)ncnc2c(OC)c1OC,< 4.52,–
COc1cc2c(Nc3cc(Br)ccc3F)ncnc2c(OC)c1OC,4.74,–
COc1cc2c(Nc3cccc(Cl)c3F)ncnc2c(OC)c1OC,< 4.52,–
COc1cc2c(Nc3ccc(B(O)O)cc3)ncnc2c(OC)c1OC,6.36,Activity [3]: Active; Activity [4]: inactive; Activity [5]: Active; Activity [6]: Active; inhibition [7]: Dose-dependent effect; Activity [8]: Active
COc1cc2c(Nc3cccc(Br)c3F)ncnc2c(OC)c1OC,< 4.52,–
COc1cc2c(Nc3ccc(C(F)(F)F)cc3)ncnc2c(OC)c1OC,< 4.52,–
COc1cc2c(Nc3cc(C(F)(F)F)ccc3F)ncnc2c(OC)c1OC,4.99,–
COc1cc2c(Nc3cccc(I)c3)ncnc2c(OC)c1OC,5.06,–
COc1cc2c(Nc3ccc(F)c(Cl)c3F)ncnc2c(OC)c1OC,< 4.52,–
COc1cc2c(Nc3ccc(F)c(Cl)c3)ncnc2c(OC)c1OC,5.27,–
COc1cc2c(Nc3ccc(Br)c(F)c3)ncnc2c(OC)c1OC,< 4.52,–
COc1cc2c(Nc3cccc(C(F)(F)F)c3)ncnc2c(OC)c1OC,< 4.52,–
C#Cc1cccc(Nc2ncnc3c(OC)c(OC)c(OC)cc23)c1,5.23,–
COc1cc2c(Nc3ccc(Br)c(Cl)c3F)ncnc2c(OC)c1OC,4.82,–
